Published values from different studies.
Lines come from different studies, so protocols differ.

Structure (SMILES)	host	matrix	route	dose	notes	AUC(0-t)
CSc1cc(Oc2ccnc3[nH]c(=O)cnc23)ccc1NC(=O)Nc1cc(C(C)(C)C)nn1-c1ccccc1	BALB/c mouse	plasma	intravenous	2 mg/kg		95 µM·h
COc1ccc(C(O)COc2ccc(-c3csc(-c4ccc(OCC(O)c5ccc(OC)c(OC)c5)cc4)n3)cc2)cc1OC (stereo not drawn)	C57BL/6 mouse	plasma	oral	75 mg/kg		73000 ng·h/mL
CN1CCN(c2nccc3nc(-c4ccc(F)c(F)c4)[nH]c23)CC1	mouse	blood	oral	5 mg/kg		3.25 µM·h
CCc1cc(OC)c2nccc(N3CCc4c(cc(Cn5ccnc5)cc4-c4cn(C)nc4C(F)(F)F)C3=O)c2c1	male CD-1 mouse	plasma	oral	150 mg/kg		224000 ng·h/mL
FC(F)(F)Oc1ccc(Nc2cc(-c3cn[nH]c3)ncn2)cc1	male BALB/c mouse	plasma	oral	20 mg/kg		6110 ng·h/mL
O=S(=O)(c1ccc(-c2ccc3nccc(Nc4ccncn4)c3c2)cc1)N1CCOCC1	female BALB/c mouse	plasma	intraperitoneal	10 mg/kg		9510 ng·h/mL
CN1CCC[C@H](CN2c3ccccc3Sc3ccccc32)C1.Cl	mouse	plasma	oral	64 mg/kg	single dose	6010 ng·h/mL
C=CC(=O)N1CC2CC(n3nc(-c4ccc(C(=O)Nc5ccccn5)cc4)c4c(N)ncnc43)CC2C1 (stereo not drawn)	SCID mouse	plasma	oral	5 mg/kg		1120 ng·h/mL
CCc1ccc(Cc2cc([C@@H]3O[C@H](CO)[C@@H](O)[C@H](O)[C@H]3O)cc3c2CCC3)cc1	male C57BL/6 mouse	plasma	intravenous	1 mg/kg		1440 ng·h/mL
Cc1ccc(NC(=O)c2ccc(CN3CCN(C)CC3)cc2)cc1Nc1nccc(-c2cncc(-c3oncc3C)c2)n1	male C57BL/6 mouse	plasma	oral	100 mg/kg/day		37800 ng·h/mL
CN1CCN(CC2CCN(c3cncc4[nH]c(-c5cc(F)cc(F)c5)nc34)CC2)CC1	mouse	blood	oral	10 mg/kg		3.57 µM·h
CCc1cc(C(=O)NC)c2nccc(N3CCc4c(cc(Cn5ccnc5)cc4-c4cn(C)nc4C(F)(F)F)C3=O)c2c1	male CD-1 mouse	plasma	oral	50 mg/kg		122000 ng·h/mL
CN1CCN(C(=O)CN[C@@H]2C[C@H]2c2ccc(OCc3ccccc3)cc2)CC1	mouse	plasma	intraperitoneal	10 mg/kg		1660 ng·h/mL
Cc1c2c(n(-c3ccc(Cl)cc3Cl)c1-c1ccc(OS(=O)(=O)CCC(F)(F)F)cc1)CCN(N1CCCCC1)C2=O	mouse	plasma	oral	6 µmol/kg	single dose	3.6 µM·h
Cc1nc(-c2cnc(NC(C)C)n(C)c2=O)ccc1Oc1ccnc(-c2cnn(C)c2)c1	female mouse	plasma	oral	3.75 mg/kg	single dose	29000 ng·h/mL
CNCCN(C)c1cc(C#N)cc(CCc2cc(C)cc(N)n2)c1	male BALB/c mouse	plasma	oral	10 mg/kg		162 ng·h/mL
COc1cc(OC)c2nccc(N3CCc4c(cc(Cn5ccnc5)cc4-c4cn(C)nc4C(F)(F)F)C3=O)c2c1	male CD-1 mouse	plasma	intravenous	3 mg/kg		803 ng·h/mL
CS(=O)(=O)CCNCc1ccc(-c2ccc3ncnc(Nc4ccc(OCc5cccc(F)c5)c(Cl)c4)c3c2)o1	nude mouse	plasma	oral	50 mg/kg	single dose	34100 ng·h/mL
Cc1ccc2cncc(N3CCc4c(cc(Cn5ccnc5)cc4-c4cn(C)nc4C(F)(F)F)C3=O)c2c1	male CD-1 mouse	plasma	oral	10 mg/kg		4420 ng·h/mL
C[C@H](NC(=O)C(C)(C)Oc1ccc(C(F)(F)F)cn1)[C@@H](Cc1ccc(Cl)cc1)c1cccc(C#N)c1	mouse	plasma	oral	6 µmol/kg	single dose	5.3 µM·h
COc1nc(-c2cc(C)c(N[C@@H](C)c3ccc(F)cc3)nn2)ccc1-n1cnc(C)c1	male CD-1 mouse	plasma	oral	5 mg/kg	single dose	12700 ng·h/mL
C[C@H]1[C@@H](O)O[C@@H]2O[C@@]3(C)CC[C@H]4[C@H](C)CC[C@@H]1[C@@]24OO3	female SCID mouse	plasma	oral	120 mg/kg		1870 ng·h/mL
CN1CCC(N2CCN(c3nccc4[nH]c(-c5ccc(F)c(F)c5)nc34)CC2)CC1	BALB/c mouse	blood	oral	20 mg/kg		6.63 µM·h
CC[C@H](C)[C@@H]1NC(=O)[C@@](C)(NC(=O)[C@H](CCCNC(=N)N)NC(=O)[C@H](CC(C)C)NC(=O)[C@@H](NC(=O)[C@H](CCC(N)=O)NC(=O)[C@H](CC(C)C)NC(C)=O)[C@@H](C)O)CCCC=CCCC[C@@](C)(C(=O)N[C@@H](CC(C)C)C(=O)N[C@@H](Cc2ccc3ccccc3c2)C(N)=O)NC(=O)[C@H](CCCNC(=N)N)NC(=O)[C@H](CCC(N)=O)NC1=O	male BALB/c mouse	plasma	intravenous	5 mg/kg		124000 ng·h/mL
COc1ccc2nccc(N3CCc4c(cc(Cn5ccnc5)cc4-c4cn(C)nc4C(F)(F)F)C3=O)c2c1	male CD-1 mouse	plasma	oral	10 mg/kg		2080 ng·h/mL
COc1nc(-c2cc(C)c(N[C@@H](C)c3c(F)cc(F)cc3F)nn2)ccc1-n1cnc(C)c1	male CD-1 mouse	plasma	intravenous	1 mg/kg	single dose	2500 ng·h/mL
NC(=O)c1cc(Oc2ccc(NC(=O)Nc3ccc(Cl)c(C(F)(F)F)c3)c(F)c2)cc[n+]1[O-]	mouse	plasma	oral	10 mg/kg	single dose	65 ng·h/mL
CCOC(=O)c1sc(Nc2ncccn2)nc1-c1ccccn1	male CD-1 mouse	plasma	intravenous	2 mg/kg		448 ng·h/mL
Cn1ccnc1N1CCN(CC2CCN(c3nccc4[nH]c(-c5cc(F)cc(F)c5)nc34)CC2)CC1	BALB/c mouse	blood	oral	20 mg/kg		19 µM·h
CC=Cc1ccc(O)c(OC)c1	mouse	plasma	intranasal	100 mg/kg		9980 ng·h/mL
